# Data reported in ChEMBL document CHEMBL3244213, “Synthesis of angiotensin II antagonists by incorporating alpha-methylalanine or O-methylthreonine residues in angiotension II analogues” (J Med Chem, 1977).
# Active and inactive are the calls of the source. No cut-off for these calls is given here. Non-standard residues stand in square brackets, D forms with d. Residues, ends and D or L forms follow the SMILES beside them. Sar = CNCC(=O)O
# Key:
# [1] = Retardation factor of the compound using n-BuOH-AcOH-water at ratio of 4:1:5 as solvent system by thin layer chromatography; type: physicochemical; conditions: buffer
# [2] = Retardation factor of the compound using n-BuOH-pyridine-water at ratio of 10:2:5 as solvent system by thin layer chromatography; type: physicochemical; conditions: buffer
# [3] = Retardation factor of the compound using n-BuOH-AcOH-water-pyridine at ratio of 30:6:24:20 as solvent system by thin layer chromatography; type: physicochemical; conditions: buffer
# Oryctolagus cuniculus [4] = species on record: Oryctolagus cuniculus; test: Antagonist at angiotensin 2 receptor in rabbit aorta assessed as duration of action at 1 uM/L treated for 5 mins after angiotensin-2 challenge
# Procedure, shortened: (§1)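 Spirally cut rabbit aortic strips challenged with a standard 10^-9 M/L angiotensin II dose, then incubated with 10^-6 M/L analogue for 5 min; analogue washed out of the bath and angiotensin II response retested at 5, 30, 60, 120 and 180 min.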
# Oryctolagus cuniculus [5] = species on record: Oryctolagus cuniculus; test: Non-competitive antagonist at angiotensin 2 receptor in rabbit aorta assessed as inhibition of angiotensin-2 induced myotropic activity at > 1 uM/L; type: tissue-based
# Rattus norvegicus [6] = test: In vivo agonist activity at angiotensin 2 receptor in ganglion-blocked vagotomized rat assessed as rise in blood pressure at 250 ng/kg/min compound infused for 30 mins; type: functional
# Procedure, shortened: (§2)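 Vagotomized, ganglion-blocked rats given analogue by infusion (standard rate 250 ng/kg/min, some at 125 ng/kg/min); initial blood pressure rise recorded in mmHg over the 30-min infusion period.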
# Rattus norvegicus [7] = test: In vivo non-competitive antagonist activity at angiotensin 2 receptor in ganglion-blocked vagotomized rat assessed as angiotensin-2 dose ratio at 250 ng/kg/min administered as an infusion; type: functional
# Procedure, shortened: (§3)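 Vagotomized, ganglion-blocked rats infused with analogue at 125 or 250 ng/kg/min; antagonism of angiotensin II pressor response expressed as dose ratio.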
# [8] = Competitive antagonist at angiotensin 2 receptor in rabbit aorta assessed as rightward shift in angiotensin-2 dose response curve for myotropic activity; type: tissue-based, Oryctolagus cuniculus
# Rattus norvegicus [9] = test: In vivo agonist activity at angiotensin 2 receptor in ganglion-blocked vagotomized rat assessed as pressor activity administered as single bolus dose relative to angiotensin-2; type: functional
# Procedure, shortened: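 Vagotomized, ganglion-blocked rats; analogue given as a single injection and pressor response expressed as percent of angiotensin II ([Asp1,Ile5]angiotensin II = 100).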
# Rattus norvegicus [10] = test: In vivo agonist activity at angiotensin 2 receptor in ganglion-blocked vagotomized rat assessed as rise in blood pressure at 250 ng/kg/min compound infused for 3 mins; type: functional
# [11] = Retardation factor of the compound using n-PrOH-water at ratio of 2:1 as solvent system by thin layer chromatography; type: physicochemical; conditions: buffer
# [12] = Retardation factor of the compound using n-BuOH-pyridine-water at ratio of 65:35:35 as solvent system by thin layer chromatography; type: physicochemical; conditions: buffer
# [13] = Retardation factor of the compound using n-BuOH-AcOEt-AcOH-water at ratio of 1:1:1:1 as solvent system by thin layer chromatography; type: physicochemical; conditions: buffer
# Rattus norvegicus [14] = test: In vivo agonist activity at angiotensin 2 receptor in ganglion-blocked vagotomized rat assessed as rise in blood pressure at 250 ng/kg/min compound infused for 10 mins; type: functional
# Oryctolagus cuniculus [15] = species on record: Oryctolagus cuniculus; test: Agonist activity at angiotensin 2 receptor in rabbit aorta assessed as myotropic activity up to 1 uM/L relative to angiotensin-2; type: tissue-based
# Procedure, shortened: (§4)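 Spirally cut isolated rabbit aortic strips; contractile (myotropic) activity of each analogue tested up to a maximum dose level of 10^-6 M/L.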
# Rattus norvegicus [16] = test: In vivo non-competitive antagonist activity at angiotensin 2 receptor in ganglion-blocked vagotomized rat assessed as angiotensin-2 dose ratio at 125 ng/kg/min administered as an infusion; type: functional; procedure, shortened: as §3
# Rattus norvegicus [17] = test: In vivo agonist activity at angiotensin 2 receptor in ganglion-blocked vagotomized rat assessed as rise in blood pressure at 125 ng/kg/min compound infused for 3 mins; type: functional
# Rattus norvegicus [18] = test: In vivo agonist activity at angiotensin 2 receptor in ganglion-blocked vagotomized rat assessed as rise in blood pressure at 125 ng/kg/min compound infused for 30 mins; type: functional; procedure, shortened: as §2
# [19] = Retardation factor of the compound using n-BuOH-pyridine-water at ratio of 65:35:65 as solvent system by thin layer chromatography; type: physicochemical; conditions: buffer
# [20] = Retardation factor of the compound using n-BuOH-AcOH-water at ratio of 4:1:1 as solvent system by thin layer chromatography; type: physicochemical; conditions: buffer
# Oryctolagus cuniculus [21] = species on record: Oryctolagus cuniculus; test: Agonist activity at angiotensin 2 receptor in rabbit aorta assessed as myotropic activity relative to angiotensin-2; type: tissue-based; procedure, shortened: as §4
# Felis catus [22] = species on record: Felis catus; test: Agonist activity at angiotensin 2 receptor in cat adrenal cortex assessed as secretory activity relative to angiotensin-2; type: tissue-based
# Felis catus [23] = species on record: Felis catus; test: Agonist activity at angiotensin 2 receptor in cat adrenal medulla assessed as secretory activity relative to angiotensin-2; type: tissue-based
# Rattus norvegicus [24] = test: In vivo agonist activity at angiotensin 2 receptor in ganglion-blocked vagotomized rat assessed as rise in blood pressure at 125 ng/kg/min compound infused for 10 mins; type: functional
# Oryctolagus cuniculus [25] = species on record: Oryctolagus cuniculus; test: Reversal antagonistic activity at angiotensin 2 receptor in rabbit aorta assessed as inhibition of angiotensin-2 induced myotropic activity at 1 uM/L measured at 1 hr following drug wash-out; type: tissue-based; procedure, shortened: as §1
Structure (SMILES),Rf [1],Rf [2],Rf [3],TIME (Oryctolagus cuniculus [4]),Rf [12],Rf [19],inhibition (Oryctolagus cuniculus [5]),Activity (Rattus norvegicus [6]),Ratio (Rattus norvegicus [7]),pA2 [8],Activity (Rattus norvegicus [9]),Activity (Rattus norvegicus [10]),Activity (Rattus norvegicus [14]),Activity (Oryctolagus cuniculus [15]),Ratio (Rattus norvegicus [16]),Activity (Rattus norvegicus [17]),Activity (Rattus norvegicus [18]),further results
CC[C@H](C)[C@H](NC(=O)[C@H](Cc1ccc(O)cc1)NC(=O)[C@@H](NC(=O)CN(C)C(=O)CNC)C(C)C)C(=O)N[C@@H](Cc1c[nH]cn1)C(=O)N1CCC[C@H]1C(=O)N[C@H](C(=O)O)[C@@H](C)O (H-[Sar][Sar]VYIHPT-OH),0.46,0.24,0.63,3 h,0.43,,Active,11.66 mmHg,1.93,8.78,0%,3.16 mmHg,7 mmHg,0%,,,,Rf [11]: 0.76; Rf [13]: 0.75
CC[C@H](C)[C@H](NC(=O)[C@@H]1CCCN1C(=O)[C@H](Cc1c[nH]cn1)NC(=O)[C@@H](NC(=O)[C@H](Cc1ccc(O)cc1)NC(=O)[C@@H](NC(=O)[C@H](CCCN=C(N)N)NC(=O)CNC)C(C)C)[C@@H](C)CC)C(=O)O,,,,2 h,,,Active,14.81 mmHg,27.79,9.17,1%,17.81 mmHg,18.27 mmHg,1%,,,,
CC[C@H](C)[C@H](NC(=O)[C@H](Cc1ccc(O)cc1)NC(=O)[C@@H](NC(=O)[C@H](CCCN=C(N)N)NC(=O)CNC)C(C)C)C(=O)N[C@@H](Cc1c[nH]cn1)C(=O)N1CCC[C@H]1C(=O)N[C@H](C(=O)O)[C@@H](C)O (H-[Sar]RVYIHPT-OH),,,,2 h,,,Active,9.2 mmHg,26.91,8.79,0.6%,9.46 mmHg,9.66 mmHg,0.5%,,,,Activity (Oryctolagus cuniculus [21]): 0.5%; Activity (Felis catus [22]): 1%; Activity (Felis catus [23]): 0.1%
CNCC(=O)N[C@@H](CCCNC(=N)N)C(=O)N[C@H](C(=O)N[C@@H](Cc1ccc(O)cc1)C(=O)N[C@H](C(=O)N[C@@H](Cc1cnc[nH]1)C(=O)N1CCC[C@H]1C(=O)N[C@H](C(=O)O)[C@@H](C)OC)[C@@H](C)OC)C(C)C,0.28,,0.47,2 h,0.18,,Active,,,9.5,0.46%,,,0%,32.73,8.33 mmHg,14.5 mmHg,Activity (Rattus norvegicus [24]): 13 mmHg
CC[C@H](C)[C@H](NC(=O)[C@H](Cc1ccc(O)cc1)NC(=O)[C@@H](NC(=O)[C@H](CCCN=C(N)N)NC(=O)CNC)C(C)C)C(=O)N[C@@H](Cc1c[nH]cn1)C(=O)N1CCC[C@H]1C(=O)N[C@@H](C)C(=O)O,,,,2 h,,,Active,17.44 mmHg,7.92,8.61,,15.11 mmHg,16.88 mmHg,0.5%,,,,
CC[C@H](C)[C@H](NC(=O)[C@@H]1CCCN1C(=O)[C@H](Cc1c[nH]cn1)NC(=O)[C@@H](NC(=O)[C@H](Cc1ccc(O)cc1)NC(=O)[C@@H](NC(=O)[C@H](CCCN=C(N)N)NC(=O)CNC)C(C)C)[C@@H](C)OC)C(=O)O (H-[Sar]RVYT(Me)HPI-OH),0.35,0.08,,2 h,0.25,0.25,Active,18.5 mmHg,50,9.5,1.01%,19 mmHg,18.83 mmHg,0.1%,24.15,11 mmHg,19.8 mmHg,Activity (Rattus norvegicus [24]): 16.82 mmHg

# More lines, main results first:
Rf [1],Rf [2],Rf [3],TIME (Oryctolagus cuniculus [4]),Rf [12],Rf [19],Structure (SMILES),inhibition (Oryctolagus cuniculus [5]),Activity (Rattus norvegicus [6]),Ratio (Rattus norvegicus [7]),pA2 [8],Activity (Rattus norvegicus [9]),Activity (Rattus norvegicus [10]),Activity (Rattus norvegicus [14]),Activity (Oryctolagus cuniculus [15]),Ratio (Rattus norvegicus [16]),Activity (Rattus norvegicus [17]),Activity (Rattus norvegicus [18]),further results
,,,2 h,,,CC[C@H](C)[C@H](NC(=O)[C@H](Cc1ccc(O)cc1)NC(=O)[C@@H](NC(=O)[C@H](CCCNC(=N)N)NC(=O)CNC)C(C)C)C(=O)N[C@@H](Cc1cnc[nH]1)C(=O)N1CCC[C@H]1C(=O)N[C@H](C(=O)O)[C@@H](C)OC,Active,15.06 mmHg,62.52,8.76,0.48%,13.82 mmHg,15.88 mmHg,0.5%,11.65,5.25 mmHg,8.75 mmHg,
0.46,,0.62,2 h,0.26,0.22,CC[C@H](C)[C@H](NC(=O)[C@H](Cc1ccc(O)cc1)NC(=O)[C@@H](NC(=O)[C@H](CCCNC(=N)N)NC(=O)CNC)C(C)C)C(=O)N[C@@H](Cc1cnc[nH]1)C(=O)N1CCC[C@H]1C(=O)NC(C)(C)C(=O)O,Active,16.6 mmHg,19.76,8.7,0.52%,11 mmHg,13.16 mmHg,0%,,,,Rf [20]: 0.5
0.47,0.26,0.64,1 h,0.41,0.43,CC[C@H](C)[C@H](NC(=O)[C@H](Cc1ccc(O)cc1)NC(=O)[C@@H](NC(=O)[C@H](CCCNC(=N)N)NC(=O)C(C)(C)N)C(C)C)C(=O)N[C@@H](Cc1cnc[nH]1)C(=O)N1CCC[C@H]1C(=O)NC(C)(C)C(=O)O,Active,14.33 mmHg,3.4,7.22,0.24%,5.16 mmHg,8.5 mmHg,0%,,,,Rf [11]: 0.83; inhibition (Oryctolagus cuniculus [25]): Active
